ChEMBL document CHEMBL3120085 (J Med Chem, 2014)

How the values were obtained:
[1] = Apparent passive permeability from apical to basolateral side in dog RRCK cells; format: ADME, cell-based, Canis lupus familiaris, MDCKII-LE; conditions: MDCK
How it was run: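 Passive A→B permeability measured across RRCK cells, a low-transporter line isolated from MDCK cells.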

[2] = Ratio of unbound drug level in brain homogenate to plasma in rat at 1 mg/kg, sc; format: ADME, organism-based; set-up: dose 1 mg/kg, route subcutaneous
[3] = Oral bioavailability in rat at 5 mg/kg; format: ADME, organism-based; conditions: in vivo
How it was run: (§1)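 F from mean AUC0−∞ after single doses: rat 1 mg/kg iv and 5 mg/kg po (n = 3/dose, or iv n = 2); monkey 1 mg/kg iv and 30 mg/kg po, n = 2/dose.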

[4] = Ratio of unbound drug level in brain homogenate to plasma in rat at 1 mg/kg, sc after 4 hrs; format: ADME, organism-based; set-up: dose 1 mg/kg, route subcutaneous
How it was run: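 Rat neuropharmacokinetic study, single 1 mg/kg sc dose, n = 2 per time point. Ratio derived from AUC0−4 of unbound brain versus unbound plasma concentration. Unbound concentrations were corrected using the unbound fraction measured in brain homogenate and in plasma.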

[5] = Volume of distribution at steady state in monkey; format: ADME, organism-based, Macaca mulatta; conditions: rhesus monkey, in vivo; read-out: Vdss
[6] = Volume of distribution at steady state in rat; format: ADME, organism-based; conditions: in vivo, read-out: Vdss
[7] = Oral bioavailability in monkey at 30 mg/kg; format: ADME, organism-based, Macaca mulatta; conditions: rhesus monkey, in vivo; how it was run: as §1

| SMILES | Papp A→B [1] [×10⁻⁶ cm/s] | further results |
| --- | --- | --- |
| CCC(C)NC(=O)c1nn(C)c2nc(OCc3cccc(C)n3)ccc12 (stereo not given) | 19.8 | – |
| Cn1nc(-c2ccccn2)c2ccc(OCc3ccccn3)nc21 | 11.7 | – |
| Cc1cccnc1-c1nn(C)c2nc(OCc3ccccn3)cnc12 | 28.5 | – |
| CCN(CC)C(=O)c1nn(C)c2nc(OCc3ccccn3)cnc12 | 31.5 | Kp uu [2]: 0.51; bioavailability [3]: 35% |
| Cc1ccncc1-c1nn(C)c2nc(OCc3ccccn3)cnc12 | 21 | Kp uu at 4 h [4]: 2; Vd [5]: 0.69 L/kg; Vd [6]: 1.3 L/kg; bioavailability [3]: 28%; bioavailability [7]: 67% |
| C[C@@H]1CCCN1C(=O)c1nn(C)c2nc(OCc3ccccn3)ccc12 | 21 | Kp uu [2]: 1.01; bioavailability [3]: 0.4% |
| Cc1c(-c2nn(C)c3nc(OCc4ccccn4)cnc23)cnn1C | 14.4 | – |
| Cc1ccncc1-c1nn(C2CC2)c2nc(OCc3ccccn3)cnc12 | 19.6 | – |
| Cc1c(Cl)cncc1-c1nn(C)c2nc(OCc3ccccn3)cnc12 | 14.1 | – |
| CCn1nc(-c2cnccc2C)c2ncc(OCc3ccccn3)nc21 | 13.8 | – |
| Cc1ccnnc1-c1nn(C)c2nc(OCc3ccccn3)cnc12 | 21.5 | – |
| Cn1nc(-c2ncccc2OC(F)F)c2ncc(OCc3ccccn3)nc21 | 28.7 | – |
| Cn1nc(-c2cccnc2)c2ncc(OCc3ccccn3)nc21 | 22.5 | – |
| Cn1nc(-c2ccccc2)c2ccc(OCc3ccccn3)nc21 | 0.78 | – |
| Cn1nc(-c2cnccc2C(F)(F)F)c2ncc(OCc3ccccn3)nc21 | 21.4 | – |
| Cn1nc(-c2cccnc2)c2ccc(OCc3ccccn3)nc21 | 24.4 | – |
